From ChEMBL document CHEMBL3244080, “Structure-activity correlations for a series of antiallergy agents. Oxanilic, quinaldic, and benzopyran-2-carboxylic acids” (1978) come the findings set out here.

Structures are written as SMILES.

The subject of the test is Rattus norvegicus. Description: Antiallergic activity in iv dosed Sprague-Dawley rat assessed as inhibition of egg albumin-induced passive cutaneous anaphylaxis. In kind it is functional. Particulars: for ED50: Rattus norvegicus, Sprague-Dawley, iv. The gist of the method:
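Rat passive cutaneous anaphylaxis; drug given iv as its tris(hydroxymethyl)aminomethane (THAM) salt solution at the moment of antigen challenge. Percent inhibition of the PCA reaction measured at three or more trial doses; ED50 = dose giving 50% inhibition of the anaphylactic reaction.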

Broadly, the ED50 is the dose that gives a 50% effect, or the effect in half of the subjects. In the case of `O=C(O)c1cc(=O)c2cc([N+](=O)[O-])ccc2o1`, the Activity_index came to 11.9 and the ED50 turned out to be 6.48 µmol/kg.

As to `N#Cc1ccc(NC(=O)C(=O)O)cc1`, the Activity_index is listed as 10.1 and the ED50 came out at 40.5 µmol/kg.

`N#Cc1cccc(NC(=O)C(=O)O)c1`: the Activity_index is 12.6 and the median effective dose (ED50) stood at 3.38 µmol/kg.

As for `Nc1ccc2nc(C(=O)O)cc(O)c2c1`, the Activity_index turned out to be 9.9 and the median effective dose (ED50) came to 48.3 µmol/kg.

As to `N#Cc1ccc(Cl)c(NC(=O)C(=O)O)c1`, the Activity_index turned out to be 13.3 and the 50% effective dose (ED50) came out at 1.74 µmol/kg.

Turning to `O=C(O)C(=O)Nc1ccccc1`, the Activity_index is reported as 8.3 and the ED50 came to 245 µmol/kg.

With `N#Cc1cc(NC(=O)C(=O)O)ccc1Cl`, the Activity_index is on record as 13.1 and the median effective dose (ED50) was found to be 2.06 µmol/kg.

In the case of `N#Cc1ccccc1NC(=O)C(=O)O`, the Activity_index was 11.5 and the ED50 came out at 10.1 µmol/kg.

For `O=C(O)c1cc(=O)c2c(OCC(O)COc3cccc4oc(C(=O)O)cc(=O)c34)cccc2o1` [CROMOLYN SODIUM], the ED50 came to 6.1 µmol/kg.

For `COc1ccc2nc(C(=O)O)cc(O)c2c1`, the Activity_index is 9.4 and the ED50 was 82.2 µmol/kg.

On to `Nc1ccc2oc(C(=O)O)cc(=O)c2c1`, for which the Activity_index worked out at 10 and the ED50 is 43.5 µmol/kg.

Turning to `O=C(O)c1cc(O)c2cccc(O)c2n1` [XANTHURENATE], the Activity_index is given as 9.1 and the 50% effective dose (ED50) is 114 µmol/kg.

As for `O=C(O)c1cc(=O)c2ccccc2[nH]1` [TRANSTORINE], the Activity_index came to 10.1 and the median effective dose (ED50) is 42.4 µmol/kg.

As to `N#Cc1cc(C#N)cc(NC(=O)C(=O)O)c1`, the Activity_index was found to be 14 and the 50% effective dose (ED50) amounted to 0.84 µmol/kg.
